The values below come from PubChem BioAssay AID449754 (Broad Institute, 2010).

Structures are written as SMILES. Records with an inconclusive call do not appear. The source made the active and inactive calls.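 The calls were made as follows: active = compounds whose fitted caspase activation AC50 is no more than tenfold above the top tested dose; inconclusive = flat fit with 30 to 70% activity, or a failed fit; inactive = the rest.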

For this assay, the system named is MEF Bax/Bak KO A1-BIM, caspase-Glo luminescence, 3 h. The assay is described as follows: caspase activation in Bax/Bak-deficient MEFs, dose response, counter-screen for A1 inhibitor project, cell-based, Bax-Bak knockout MEF, A1-2A-BIM, luminescence (AID 449754).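 Also: counterscreen where caspase activation signals off-target toxicity not A1 inhibition.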 Put shortly:
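Signal – CaspaseGlo luminescence · Assay system – A1-2A-BIM MEFs lacking Bax and Bak · Quantity – 2500 cells/well · Compound – 100 nL pinned compound per well · Times – 37 °C compound 3 h, cooling 30 min, reagent 1 h · Buffer or medium – RPMI-1640, 10% FBS · Read-out basis – caspase activity from luminescent signal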
Background: The purpose of a counterscreen is to sort out artefacts and off-target activity.
The term AC50 denotes the midpoint of the concentration-response curve, whichever way the signal moves. With `COc1ccccc1CCNC(C)CCc1ccc(O)cc1` (stereo unspecified), the AC50 was > 35 µM (inactive).

Regarding `CSC[C@@H]1NC(=S)N(c2ccc(C)cc2)C1=O`, the AC50 was > 35 µM (inactive).

Take `CCc1ccccc1NC(=O)C(CC)Sc1nc2cc3c(cc2c(=O)n1Cc1ccco1)OCO3` (stereo unspecified): the AC50 is > 35 µM (inactive).

Take `Cc1ccc(C)c(NC(=S)NC(NC(=O)Cc2cccc3ccccc23)C(Cl)(Cl)Cl)c1` (stereo unspecified): the AC50 was 24.1 µM.

For the molecule `CC(C)(C)c1ccc2c(c1)OC(C(=O)N/N=C\c1ccc[nH]1)CO2` (stereo unspecified), the AC50 was > 35 µM (inactive).

Take `CC(=O)OC(C)(C)/C=C/C(=O)C(C)(O)C1[C@H](O)C[C@@]2(C)C3CC=C4C(CC[C@@H](O)C4(C)C)[C@]3(CO)C(=O)C[C@]12C` (stereo partly specified): the AC50 is > 35 µM (inactive).

Take `COc1cc2cnc(-c3ccccc3)c(-c3cccc(C(F)(F)F)c3)c2cc1OC`: the AC50 is > 35 µM (inactive).

For the molecule `CCOc1ccc(NCc2cccn2-c2nnc(N3CCC(C(=O)NCCCN4CC(C)CC(C)C4)CC3)s2)cc1` (stereo unspecified), the AC50 is > 35 µM (inactive).

Consider `COc1cc2c(cc1NC(=O)COC(=O)/C=C/c1ccccc1)oc1ccccc12`, for which the AC50 is > 35 µM (inactive).

For `Cc1cccc(Nc2nc(N)c([N+](=O)[O-])c(N3CCCC(C)C3)n2)c1` (stereo unspecified), the AC50 was > 35 µM (inactive).

Consider `CCOCCCNC(=O)c1ccc2c(c1)N=C(CC)c1cc(Br)ccc1S2`, for which the AC50 is > 35 µM (inactive).

Consider `Cc1ccc(-c2nc(NC(=O)c3nn(C)cc3[N+](=O)[O-])sc2C)cc1`, for which the AC50 is 6.29 µM.

For the molecule `O=C(NC[C@H]1CCCO1)c1cccc2c1C(=O)c1ccc(-c3ccc(F)cc3OCc3ccccc3)cc1S2(=O)=O`, the AC50 is > 35 µM (inactive).

As to `COc1cc(NC(=O)c2ccccc2F)ccc1NC(=O)c1cc2ccccc2o1`, the AC50 was > 35 µM (inactive).

As for `CCOc1cccc(C(=O)Nc2cccc(-c3nnc(-c4ccc(C)cc4)o3)c2)c1`, the AC50 is 35.7 µM.

On to `O=C(Nc1ccc([N+](=O)[O-])cc1)C(Cc1ccccc1)N1C(=O)c2cccc3cccc(c23)C1=O` (stereo unspecified), for which the AC50 was > 35 µM (inactive).

As to `COc1ccc(Oc2cc(NC(=O)c3nn(C)cc3[N+](=O)[O-])cc([N+](=O)[O-])c2)cc1`, the AC50 was > 35 µM (inactive).

Take `CCOc1ccc(OCC(=O)N(CCC2=CCCCC2)c2c(N)n(Cc3ccccc3)c(=O)[nH]c2=O)cc1`: the AC50 is 18.8 µM.

Regarding `O=C(Nc1ccc2oc(-c3ccccc3)nc2c1)c1ccccc1F`, the AC50 is > 35 µM (inactive).

In the case of `Cc1cc(C)cc(Cn2ncc(Cl)c(Cl)c2=O)c1`, the AC50 is > 35 µM (inactive).

With `Cn1cc([N+](=O)[O-])c(C(=O)Nc2cc(Oc3ccccc3)cc([N+](=O)[O-])c2)n1`, the AC50 is > 35 µM (inactive).

In the case of `Cc1ccc(S(=O)(=O)N(C)Cc2ccc(C(=O)N/N=C/c3ccc(OC(F)F)cc3)cc2)cc1`, the AC50 is > 35 µM (inactive).

In the case of `Cc1cc(NC(=O)CSc2nc3cc(Cl)ccc3c(=O)n2Cc2ccco2)no1`, the AC50 is > 35 µM (inactive).

On to `Cc1ccc(CS(=O)(=O)c2ncc(Cl)c(C(=O)Nc3nnc(C(C)C)s3)n2)cc1`, for which the AC50 was > 35 µM (inactive).

Turning to `COc1ccc2c(c1)[nH]c1c(=O)n(/N=C/C3C(C)C=C(C)CC3C)c(=O)[nH]c12` (stereo unspecified), the AC50 was > 35 µM (inactive).

For the molecule `CCOC(=O)c1sc(NC(=O)CSc2nc(C)cc(C)c2C#N)c(C#N)c1C`, the AC50 is > 35 µM (inactive).

On to `Nc1nc(F)nc2c1ncn2[C@@H]1O[C@H](CO)[C@@H](O)[C@H]1O`, for which the AC50 was > 35 µM (inactive).

For `CCOc1cc(/C=N/Nc2cc(C)nc(-n3nc(C)cc3C)n2)ccc1O`, the AC50 was > 35 µM (inactive).

As for `Cc1ccc(S(=O)(=O)c2nnn3c2nc(Nc2cccc(C)c2)c2ccccc23)cc1`, the AC50 was > 35 µM (inactive).

`Cc1cc(C(=O)CCl)c(C)n1CCc1ccc(Cl)cc1`: the AC50 is > 35 µM (inactive).

`CC[C@H]1CN2CCc3cc(OC)c(OC)cc3[C@@H]2C[C@@H]1C[C@H]1NCCc2cc(OC)c(OC)cc21`: the AC50 was > 35 µM (inactive).

Turning to `CCOC(=O)/C=c1\s/c(=C\c2ccc(C(=O)OC)cc2)c(=O)n1CC(=O)Nc1ccccc1`, the AC50 was > 35 µM (inactive).

Consider `COC(=O)Cc1csc(/N=C/c2c(O)n(-c3cccc(C(F)(F)F)c3)c(=O)c3ccccc23)n1`, for which the AC50 is 28 µM.

On to `COc1ccc(NC(=O)CSc2nc3ccc(Nc4nc(N5CCOCC5)nc(N5CCOCC5)n4)cc3s2)cc1`, for which the AC50 was > 35 µM (inactive).

For the molecule `CN(C)CCCN(C(=O)c1ccc(S(=O)(=O)N2CCc3ccccc3C2)cc1)c1nc2ccc(F)cc2s1`, the AC50 is > 35 µM (inactive).

Consider `Cc1ccc(NC(=O)c2ccc(NCC3CCCO3)c([N+](=O)[O-])c2)cc1Cl` (stereo unspecified), for which the AC50 is > 35 µM (inactive).

For `CN(C)CCN(C(=O)/C=C/c1cccs1)c1nc2c(F)cc(F)cc2s1`, the AC50 was > 35 µM (inactive).

Consider `O=C(CCl)N=c1sccn1Cc1ccccc1Cl`, for which the AC50 was > 35 µM (inactive).

For the molecule `Cc1cc(NC(=O)/C(C#N)=C/c2ccc(-c3ccc(SC(F)F)cc3)o2)n(-c2ccccc2)n1`, the AC50 is > 35 µM (inactive).

With `CC(C)c1cccc(-c2ccc3c(c2)S(=O)(=O)c2cccc(C(=O)NCc4ccccc4Cl)c2C3=O)c1`, the AC50 is > 35 µM (inactive).

`COc1cc(/C=C(/C#N)C(=O)Nc2ccc(Cl)cc2)ccc1Oc1nc(Cl)ncc1F`: the AC50 is > 35 µM (inactive).

With `Cc1[nH]nc2nc(SCC(=O)NCCC3=CCCCC3)n(-c3ccc(Br)cc3)c(=N)c12`, the AC50 is 18.6 µM.

For `COc1ccc(OC)c2sc(N(CCCN(C)C)C(=O)c3ccc(S(=O)(=O)N4CCc5ccccc5C4)cc3)nc12`, the AC50 is > 35 µM (inactive).

Regarding `CCc1nn(-c2cc(Oc3cccc4ccccc34)nc(-c3ccccc3)n2)c(N)c1C#N`, the AC50 is > 35 µM (inactive).

With `CCc1ccc(Oc2coc3cc(OCC(=O)Nc4cc(C)ccc4C)ccc3c2=O)cc1`, the AC50 is > 35 µM (inactive).

In the case of `NC(=S)c1cn(C2OC(CO)C(O)C2O)c2ncnc(N)c12` (stereo unspecified), the AC50 is > 35 µM (inactive).

Consider `COc1ccccc1-c1cn[nH]c1-c1ccc(OCc2ccccc2)cc1O`, for which the AC50 was > 35 µM (inactive).

With `Cc1cccc(C)c1NC(=O)C(Cl)C(=O)c1ccccc1` (stereo unspecified), the AC50 is > 35 µM (inactive).

As to `N#Cc1c(C(F)(F)F)cc(-c2ccccc2)nc1SCC(=O)Nc1sc2c(c1C#N)CCC2`, the AC50 was > 35 µM (inactive).

`Cn1c(=NC(=O)CCl)sc2ccccc21`: the AC50 is > 35 µM (inactive).

With `CC(C)(C)C1C/C(=C/c2ccccn2)C(=O)/C(=C/c2ccccn2)C1` (stereo unspecified), the AC50 is 8.26 µM.

In the case of `O=C(N/C=N/OCc1ccc(Cl)cc1Cl)NOCc1ncc(C(F)(F)F)cc1Cl`, the AC50 was > 35 µM (inactive).

As to `Cc1cccc(NC(=O)CSc2nc(C)c(CC(=O)c3ccc(Br)cc3)c(C)c2C#N)c1C`, the AC50 was > 35 µM (inactive).

Turning to `O=c1c(Cl)c(Cl)cnn1Cc1ccccc1Cl`, the AC50 is > 35 µM (inactive).

For `CC(=O)OC(C)(C)/C=C/C(=O)[C@](C)(O)C1[C@H](O)C[C@@]2(C)C3CC=C4C(C[C@H](O)C(=O)C4(C)C)[C@]3(C)C(=O)C[C@]12C` (stereo partly specified), the AC50 was > 35 µM (inactive).

As for `COc1cc(NC(=O)c2ccc(Cl)cc2Cl)ccc1-c1cc2ccccc2oc1=O`, the AC50 is > 35 µM (inactive).

Consider `O=C(N=Nc1c(O)[nH]c2ccc([N+](=O)[O-])cc12)c1cc(-c2ccccc2Cl)nc2ccccc12`, for which the AC50 was > 35 µM (inactive).

For `Cc1nc(SCc2nc3c([N+](=O)[O-])cccc3[nH]2)c2oc3ccccc3c2n1`, the AC50 is > 35 µM (inactive).

As to `COc1ccc(NC(=O)C(=O)N/N=C\c2ccc(CNC(=O)C(=O)Nc3ccc(C)c(C)c3)o2)c(OC)c1`, the AC50 is 32 µM.

For the molecule `COc1cc(C(=O)Nc2cc3c(cc2N2CCCCC2)n(C)c(=O)n3C)cc(OC)c1OC`, the AC50 is > 35 µM (inactive).

On to `Cc1cccc(CS(=O)(=O)c2ncc(Cl)c(C(=O)Nc3nnc(C(C)C)s3)n2)c1`, for which the AC50 was > 35 µM (inactive).

In the case of `Cc1ccc2c(c1)c(C1=c3ccccc3=NC1=O)c(O)n2C`, the AC50 is > 35 µM (inactive).

On to `CCOC(=O)N1C(=O)[C@@](c2ccc(Cl)cc2)(C(C)C)N1C(=O)OCC`, for which the AC50 was 35.1 µM.

For the molecule `CCOc1ccc(N2C(=O)/C(=C\c3ccc(O)c(OC)c3)S(=O)(=O)C2c2cccc([N+](=O)[O-])c2)cc1` (stereo unspecified), the AC50 is > 35 µM (inactive).

Regarding `CCc1cc2c(=O)c(-c3cnn(-c4ccccc4)c3)c(C)oc2cc1OCC(=O)Nc1cccc(C)c1`, the AC50 is > 35 µM (inactive).

On to `CC1CCN(Cc2c(C(=O)N/N=C/c3ccc(C(C)(C)C)cc3)nnn2-c2nonc2N)CC1`, for which the AC50 was > 35 µM (inactive).

For the molecule `Cc1occc1-c1nnc(SCC(=O)NCCc2ccccc2)n1Cc1ccccc1`, the AC50 was > 35 µM (inactive).

Consider `Cc1ccc(C)c(S(=O)(=O)NCC(=O)Nc2sc3c(c2C(N)=O)CCC(C)C3)c1` (stereo unspecified), for which the AC50 was > 35 µM (inactive).

Regarding `COc1ccc(-c2oc(=O)c3cc(OC)c(OC)cc3c2/C=C/c2cccc([N+](=O)[O-])c2)cc1`, the AC50 was > 35 µM (inactive).

For `COC(=O)CSc1nc(N)c2c3c(sc2n1)C(c1ccccc1)SC(c1ccccc1)C3` (stereo unspecified), the AC50 is > 35 µM (inactive).

As for `COc1ccc(OC)c(NC(=O)c2cc3c(Cl)nc4ccccc4c3s2)c1`, the AC50 was > 35 µM (inactive).

As to `CC(C)c1cccc(-c2ccc3c(c2)S(=O)(=O)c2cccc(C(=O)NC4CCCC4)c2C3=O)c1`, the AC50 was > 35 µM (inactive).

Regarding `CCSc1nnc(NC(=O)c2nc(S(=O)(=O)Cc3ccc(F)cc3)ncc2Cl)s1`, the AC50 was > 35 µM (inactive).

On to `CCOC(=O)C(C(=O)OCC)c1cc(Br)c2noc3c2c1C(=O)c1ccccc1-3`, for which the AC50 is > 35 µM (inactive).

On to `Cc1c(CCOC(=O)c2ccc(N3CCOCC3)c([N+](=O)[O-])c2)sc[n+]1CC#N`, for which the AC50 was > 35 µM (inactive).

Take `COc1ccc(C2CC(c3c(O)cc(C)oc3=O)=NCCS2)c(OC)c1` (stereo unspecified): the AC50 is > 35 µM (inactive).
